# Laboratory results from ChEMBL document CHEMBL4342509, “New 8-Nitroquinolinone Derivative Displaying Submicromolar in Vitro Activities against Both Trypanosoma brucei and cruzi” (ACS Med Chem Lett, 2020).
# Columns and labels:
# [1] = test system: Trypanosoma brucei brucei; assay: Antitrypanosomal activity against blood stream form of Trypanosoma brucei brucei S427 trypomastigotes overexpressing NTR assessed as inhibition of parasite growth; type: functional, organism-based
# [2] = test system: Trypanosoma brucei brucei; assay: Antitrypanosomal activity against bloodstream form of wild type Trypanosoma brucei brucei S427 trypomastigotes assessed as inhibition of parasite growth; type: functional, organism-based
# [3] = test system: Trypanosoma cruzi; assay: Antitrypanosomal activity against Trypanosoma cruzi CL Brener amastigotes infected in African green monkey Vero cells assessed as reduction in parasite growth incubated for 120 hrs at 24 hrs post-infection and measured on day 6 post-infection by hemocytometer based light microscopy; type: functional, organism-based
# Outline: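 Compounds, 2–4-fold serial dilutions over 0,1–25 µM final, applied for 120 h at 37°C. On day 6, released trypomastigotes pooled, centrifuged and counted by haemocytometer. EC50 by nonlinear regression; two experiments, triplicate wells.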
# [4] = test system: Trypanosoma brucei brucei; assay: Antitrypanosomal activity against Trypanosoma brucei brucei AnTat 1.9 trypomastigotes assessed as reduction in parasite viability incubated for 69 hrs by Alamar Blue dye based assay; type: functional, organism-based; conditions: AnTat 1.9, 69 h
# Outline: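 Bloodstream AnTat 1.9 parasites grown at 37°C, 5% CO₂ in MEM with Earle's salts (Baltz-type) plus 0.5 mM mercaptoethanol, 1.5 mM L-cysteine, 0.05 mM bathocuproine sulfate and 20% heat-inactivated horse serum. EC50 from nonlinear regression, three independent experiments in duplicate.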
# [5] = Selectivity index, ratio of CC50 for human HepG2 cells to EC50 for Trypanosoma brucei brucei trypomastigotes AnTat 1.9; type: toxicity; conditions: read-out: Ratio CC50/EC50
# [6] = test system: HepG2; assay: (§1) Cytotoxicity against human HepG2 cells assessed as reduction in cell viability incubated for 72 hrs by MTT assay; type: cell-based; conditions: hepg2, 72 h
# [7] = test system: Leishmania infantum; assay: Antileishmanial activity against Leishmania infantum MHOM/MA/67/ITMAP-263 axenic amastigotes expressing luciferase plasmid assessed as reduction in parasite viability incubated for 48 hrs by Steady Glow reagent based luminescence assay; type: functional, organism-based; conditions: MHOM/MA/67/ITMAP-263, 48 h
# [8] = Electrochemical behavior of the compound assessed as redox potential corrected toward normal hydrogen electrode by cyclic voltammetry
# [9] = as §1; type: cell-based; conditions: HepG2 cells
# [10] = test system: Leishmania donovani; assay: Antileishmanial activity against Leishmania donovani BOB (MHOM/SD/62/1S-CL2D) promastigotes overexpressing NTR2 assessed as inhibition of parasite growth incubated for 72 hrs by resazurin dye based assay; type: functional, organism-based
# Outline: (§2)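 LdBOB promastigotes grown at 26 °C in modified M199; NTR1- or NTR2-overexpressing lines kept under nourseothricin (100 µg/mL). Triplicate cultures seeded at 5×10^4 parasites/mL with drug for 72 h; 50 µM resazurin added, fluorescence (ex 528/em 590 nm) read after a further 4 h.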
# [11] = test system: Leishmania donovani; assay: Antileishmanial activity against Leishmania donovani BOB (MHOM/SD/62/1S-CL2D) promastigotes overexpressing NTR1 assessed as inhibition of parasite growth incubated for 72 hrs by resazurin dye based assay; type: functional, organism-based; outline: as §2
# [12] = test system: Leishmania donovani; assay: Antileishmanial activity against wild type Leishmania donovani BOB (MHOM/SD/62/1S-CL2D) promastigotes assessed as inhibition of parasite growth incubated for 72 hrs by resazurin dye based assay; type: functional, organism-based; outline: as §2
Compound,EC50 [4],selectivity ratio [5],CC50 [6],EC50 [7],Activity [8],also measured
CC1CS(=O)(=O)CCN1/N=C/c1ccc([N+](=O)[O-])o1 (configuration not stated) [NIFURTIMOX],,,,,,EC50 [1]: 0.6 µM; EC50 [2]: 1.9 µM
O=C(Cn1ccnc1[N+](=O)[O-])NCc1ccccc1 [BENZNIDAZOLE],,,,,,EC50 [3]: 0.5 µM
O=c1[nH]c2c([N+](=O)[O-])cc(C(F)(F)F)cc2cc1Cl,0.57 µM,55,31.4 µM,9.2 µM,,
COc1ccc2cc(C(F)(F)F)cc([N+](=O)[O-])c2n1,20.9 µM,> 5,> 100 µM,> 100 µM,-0.75 V,
O=c1ccc2cc(C(F)(F)F)ccc2[nH]1,> 50 µM,,> 100 µM,> 100 µM,,
O=c1[nH]c2c([N+](=O)[O-])cc(Br)cc2cc1Br,0.05 µM,332,16.6 µM,6.5 µM,-0.37 V,
NCCCC(N)(C(=O)O)C(F)F (configuration not stated) [EFLORNITHINE],13.3 µM,,> 100 µM,,,
O=c1ccc2cc(Br)cc([N+](=O)[O-])c2[nH]1,0.07 µM,399,27.9 µM,11.6 µM,-0.4 V,
O=c1[nH]c2ccc(C(F)(F)F)cc2cc1Cl,> 50 µM,,> 100 µM,> 100 µM,,
O=c1[nH]c2ccc(C(F)(F)F)cc2cc1Br,> 50 µM,,> 100 µM,> 100 µM,,
O=C(O)c1ccc(-c2cc3cccc([N+](=O)[O-])c3[nH]c2=O)cc1,1.5 µM,80,,> 100 µM,-0.56 V,EC50 [1]: 4.2 µM; EC50 [2]: 5.4 µM; CC50 at 72 h [9]: 120 µM
O=c1[nH]c2c([N+](=O)[O-])cccc2cc1Br,,48,,,-0.45 V,EC50 [1]: 3.9 µM; EC50 [10]: 4.6 µM; EC50 [2]: 17.7 µM; EC50 [11]: 0.47 µM; EC50 [12]: 5.9 µM
